According to ChEMBL document CHEMBL1121581, “4-Piperazinyl-10H-thieno[2,3-b][1,5]benzodiazepines as potential neuroleptics” (J Med Chem, 1980):

Assays:
Rattus norvegicus [1] = test: Compound was assessed for its ability to block a conditioned avoidance response; Dose administered perorally is 10 mg/kg; 51-75%block; format: functional; conditions: route oral
Method in brief: (§1)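 Lilly Wistar rats (120–130 g) trained in a shuttle box to cross on a 5-s buzzer, with mild shock if no response within 1 s of buzzer end. Only rats with a high conditioned response were used. Groups of five were dosed orally 1 h 50 min before the session, then habituated 10 min and tested 20 min. Shocks were scored as % of stimuli and graded 0–5.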

[2] = Lethal dose in mice after perorla administration; format: toxicity, organism-based; conditions: mouse, in vivo, po
Mus musculus = test: Hypothermia in mice after peroral administration; format: functional
Rattus norvegicus [3] = test: Compound was assessed for its ability to produce catalepsy in rats; Dose administered perorally is 10 mg/kg; Group score is 8-15; format: functional; conditions: route oral
Method in brief: (§2)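 Groups of eight Lilly Wistar rats (180–190 g) were dosed orally, then checked at 0.5, 1, 1.5, 2, 3, 4 and 5 h. Front paws were placed on a 1.5-cm rod 7 cm above the table, and hold time was recorded up to 20 min. Each rat was scored 0–5 and its maximum scores were summed per group (maximum 40), then graded 0–4.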

Rattus norvegicus [4] = test: Compound was assessed for its ability to produce catalepsy in rats; Dose administered perorally is 50 mg/kg; Group score is 4-7; format: functional; conditions: route oral; method in brief: as §2
Rattus norvegicus [5] = test: Compound was assessed for its ability to block a conditioned avoidance response; Dose administered perorally is 50 mg/kg; 76-99%block; format: functional; conditions: route oral; method in brief: as §1
Rattus norvegicus [6] = test: Compound was assessed for its ability to produce catalepsy in rats; Dose administered perorally is 16 mg/kg; Group score is 4-7; format: functional; conditions: route oral; method in brief: as §2
Rattus norvegicus [7] = test: Compound was assessed for its ability to block a conditioned avoidance response; Dose administered perorally is 10 mg/kg; 31-50%block; format: functional; conditions: route oral; method in brief: as §1
Rattus norvegicus [8] = test: Ability to block a conditioned avoidance response; Dose administered perorally is 50 mg/kg.; format: functional; conditions: route oral; method in brief: as §1
Rattus norvegicus [9] = test: Compound was assessed for its ability to block a conditioned avoidance response; Dose administered perorally is 20 mg/kg; 76-99%block; format: functional; conditions: route oral; method in brief: as §1
Rattus norvegicus [10] = test: Compound was assessed for its ability to produce catalepsy in rats; Dose administered perorally is 20 mg/kg; Group score is 8-15; format: functional; conditions: route oral; method in brief: as §2
Rattus norvegicus [11] = test: Compound was assessed for its ability to block a conditioned avoidance response; Dose administered perorally is 25 mg/kg; no significant effect (0-25%block); format: functional; conditions: route oral; method in brief: as §1
Rattus norvegicus [12] = test: Compound was assessed for its ability to block a conditioned avoidance response; Dose administered perorally is 10 mg/kg; no significant effect (0-25%block); format: functional; conditions: route oral; method in brief: as §1
Rattus norvegicus [13] = test: Compound was assessed for its ability to block a conditioned avoidance response; Dose administered perorally is 2.5 mg/kg; 31-50%block; format: functional; conditions: route oral; method in brief: as §1
Rattus norvegicus [14] = test: Compound was assessed for its ability to produce catalepsy in rats; Dose administered perorally is 2.5 mg/kg; Group score is 31-40; format: functional; conditions: route oral; method in brief: as §2
Rattus norvegicus [15] = test: Compound was assessed for its ability to block a conditioned avoidance response; Dose administered perorally is 50 mg/kg; 26-30%block; format: functional; conditions: route oral; method in brief: as §1
Rattus norvegicus [16] = test: Compound was assessed for its ability to block a conditioned avoidance response; Dose administered perorally is 8 mg/kg; 31-50%block; format: functional; conditions: route oral; method in brief: as §1
Rattus norvegicus [17] = test: Compound was assessed for its ability to produce catalepsy in rats; Dose administered perorally is 8 mg/kg; Group score is 4-7; format: functional; conditions: route oral; method in brief: as §2
Rattus norvegicus [18] = test: Compound was assessed for its ability to block a conditioned avoidance response; Dose administered intraperitoneally is 50 mg/kg; no significant effect (0-25%block); format: functional; conditions: route intraperitoneal
Rattus norvegicus [19] = test: Compound was assessed for its ability to produce catalepsy in rats; Dose administered perorally is 50 mg/kg; Group score is 0-3; format: functional; conditions: route oral; method in brief: as §2
Rattus norvegicus [20] = test: Compound was assessed for its ability to block a conditioned avoidance response; Dose administered perorally is 40 mg/kg; 26-30%block; format: functional; conditions: route oral; method in brief: as §1
Rattus norvegicus [21] = test: Compound was assessed for its ability to produce catalepsy in rats; Dose administered perorally is 10 mg/kg; Group score is 4-7; format: functional; conditions: route oral; method in brief: as §2
Rattus norvegicus [22] = test: Compound was assessed for its ability to produce catalepsy in rats; Dose administered perorally is 25 mg/kg; Group score is 16-30; format: functional; conditions: route oral; method in brief: as §2

Row | Compound | LD50 [2] [mg/kg] | EDmin (Mus musculus) [mg/kg] | also measured
1 | Cc1cc2c(s1)Nc1ccc(F)cc1N=C2N1CC[N+](C)([O-])CC1 | 200 | 6.25 | Activity (Rattus norvegicus [1]): 3; Activity (Rattus norvegicus [3]): 2
2 | CC(O)c1cc2c(s1)Nc1ccc(F)cc1N=C2N1CCN(C)CC1 (stereo not given) | > 400 | 25 | Activity (Rattus norvegicus [4]): 1; Activity (Rattus norvegicus [5]): 4
3 | CCc1cc2c(s1)Nc1ccccc1N=C2N1CCN(C)CC1 | 150 | 25 | Activity (Rattus norvegicus [6]): 1; Activity (Rattus norvegicus [7]): 2
4 | CCc1cc2c(s1)Nc1ccc(F)cc1N=C2N1CCOCC1 | > 400 | >400 | Activity (Rattus norvegicus [8]): 0
5 | CCc1cc2c(s1)Nc1ccccc1N=C2N1CCN(CCO)CC1 | > 400 | 25 | Activity (Rattus norvegicus [9]): 4; Activity (Rattus norvegicus [10]): 2
6 | CCc1cc2c(s1)Nc1ccccc1C(N1CCN(C)CC1)=N2 | > 200 | 100 | Activity (Rattus norvegicus [11]): 0
7 | CCCN1CCN(C2=Nc3ccccc3Nc3sc(CC)cc32)CC1 | > 200 | 25 | Activity (Rattus norvegicus [12]): 0; Activity (Rattus norvegicus [10]): 2
8 | OCCN1CCN(CC/C=C2/c3ccccc3Sc3ccc(C(F)(F)F)cc32)CC1 [Z-FLUPENTIXOL] | 300 | 3 | Activity (Rattus norvegicus [13]): 2; Activity (Rattus norvegicus [14]): 4
9 | CCc1cc2c(s1)Nc1cc(F)cc(F)c1N=C2N1CCN(C)CC1 | 600 | 25 | Activity (Rattus norvegicus [4]): 1; Activity (Rattus norvegicus [15]): 1
10 | CCOC(=O)N1CCN(C2=Nc3ccccc3Nc3sc(CC)cc32)CC1 | > 400 | 50 | Activity (Rattus norvegicus [8]): 0
11 | CCc1cc2c(s1)Nc1ccc(F)cc1N=C2N1CCN(C)CC1.O=C(O)/C=C\C(=O)O | 200 | 6.25 | Activity (Rattus norvegicus [16]): 2; Activity (Rattus norvegicus [17]): 1
12 | CCc1cc2c(s1)Nc1ccc(F)cc1N=C2N1CCN(c2ccccc2)CC1 | > 400 | >400 | Activity (Rattus norvegicus [18]): 0
13 | CN1CCN(C2=Nc3cc(F)ccc3Nc3sc(-c4ccccc4)cc32)CC1 | > 400 | 50 | Activity (Rattus norvegicus [8]): 0; Activity (Rattus norvegicus [19]): 0
14 | CC(=O)c1cc2c(s1)Nc1ccccc1C(N1CCN(C)CC1)=N2 | > 400 | 200 | Activity (Rattus norvegicus [20]): 1
15 | CCc1cc2c(s1)Nc1ccc(S(C)(=O)=O)cc1N=C2N1CCN(C)CC1 | > 400 | >400 | Activity (Rattus norvegicus [8]): 0
16 | CCc1cc2c(s1)Nc1ccc(Cl)cc1N=C2N1CCN(C)CC1 | 50 | 6.25 | Activity (Rattus norvegicus [16]): 2; Activity (Rattus norvegicus [17]): 1
17 | CN(C)CCCN1c2ccccc2Sc2ccc(Cl)cc21 [CHLORPROMAZINE] | 400 | 6.25 | Activity (Rattus norvegicus [1]): 3; Activity (Rattus norvegicus [21]): 1
18 | CCc1cc2c(s1)Nc1ccccc1N=C2N1CCNCC1 | 800 | 100 | Activity (Rattus norvegicus [8]): 0
19 | CCc1cc2c(s1)Nc1ccc(F)cc1N=C2NCCN1CCOCC1 | 400 | 200 | Activity (Rattus norvegicus [18]): 0
20 | CCc1cc2c(s1)Nc1ccc(Cl)cc1N=C2N1CCNCC1 | > 400 | 50 | Activity (Rattus norvegicus [8]): 0; Activity (Rattus norvegicus [19]): 0
21 | CCc1cc2c(s1)Nc1ccc(S(=O)(=O)N(C)C)cc1N=C2N1CCN(C)CC1 | > 800 | >800 | Activity (Rattus norvegicus [8]): 0
22 | CCc1cc2c(s1)Nc1ccc(F)cc1N=C2N1CCN(c2cccc(Cl)c2)CC1 | > 400 | >400 | Activity (Rattus norvegicus [18]): 0
23 | CCc1cc2c(s1)Nc1ccc(F)cc1N=C2N1CCN(c2cccc(C(F)(F)F)c2)CC1 | 400 | >400 | Activity (Rattus norvegicus [18]): 0
24 | CCc1cc2c(s1)Nc1cc(F)c(F)cc1N=C2N1CCN(C)CC1 | 300 | 6.25 | Activity (Rattus norvegicus [1]): 3; Activity (Rattus norvegicus [22]): 3
